Experimental data published in ChEMBL document CHEMBL4049387, “Combination of l-Carnitine with Lipophilic Linkage-Donating Gemcitabine Derivatives as Intestinal Novel Organic Cation Transporter 2-Targeting Oral Prodrugs” (J Med Chem, 2017).

Tests used:
[1] = Half life in pH 7.4 phosphate buffer at 5 uM by HPLC method; assay type: physicochemical
Summary of the method: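 Compound dissolved at 5 µM in phosphate buffer (pH 1.2, 6.8 or 7.4), held at 37 °C for 24 h. Aliquots taken at intervals and analysed by HPLC. t1/2 = 0.693/k from linear regression of pseudo-first-order kinetics.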

[2] = Half life in rat hepatic homogenates at 5 uM by HPLC method; assay type: ADME, tissue-based, Liver
Summary of the method: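 Compound at 5 µM final in rat plasma, 20% rat hepatic homogenate or 20% rat intestinal homogenate at 37 °C for 24 h. Homogenates made by homogenizing 0.3 g saline-washed tissue in 1 mL saline, spun 13,000 rpm 4 °C 5 min. Sampled at intervals, analysed by HPLC. t1/2 = 0.693/k.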

[3] = system: OCTN2; test: Ratio of drug transport in OCTN2 (unknown origin) expressing HEK293 cells assessed as transporter-mediated drug uptake at 25 uM to drug uptake in HEK293 cells at 25 uM; assay type: ADME, cell-based; details: human, HEK293 cells expressing OCTN2, against HEK293 cells
Summary of the method: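 OCTN2-transfected HEK293 cells and mock HEK293 cells incubated with 25 µM compound at 37 °C for 15 min, then cellular uptake measured; n = 2.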

[4] = target: T1, Organic cation/carnitine transporter 2 (Rattus norvegicus, UniProt O70594); test: Ratio of drug transport assessed as OCTN2 transporter mediated effective permeability in rat jejunum at 76 uM in absence of L-carnitine to drug transport assessed as OCTN2 transporter mediated effective permeability in rat jejunum at 76 uM in presence of L-carnitine; assay type: ADME
T1 sequence (O70594 whole entry): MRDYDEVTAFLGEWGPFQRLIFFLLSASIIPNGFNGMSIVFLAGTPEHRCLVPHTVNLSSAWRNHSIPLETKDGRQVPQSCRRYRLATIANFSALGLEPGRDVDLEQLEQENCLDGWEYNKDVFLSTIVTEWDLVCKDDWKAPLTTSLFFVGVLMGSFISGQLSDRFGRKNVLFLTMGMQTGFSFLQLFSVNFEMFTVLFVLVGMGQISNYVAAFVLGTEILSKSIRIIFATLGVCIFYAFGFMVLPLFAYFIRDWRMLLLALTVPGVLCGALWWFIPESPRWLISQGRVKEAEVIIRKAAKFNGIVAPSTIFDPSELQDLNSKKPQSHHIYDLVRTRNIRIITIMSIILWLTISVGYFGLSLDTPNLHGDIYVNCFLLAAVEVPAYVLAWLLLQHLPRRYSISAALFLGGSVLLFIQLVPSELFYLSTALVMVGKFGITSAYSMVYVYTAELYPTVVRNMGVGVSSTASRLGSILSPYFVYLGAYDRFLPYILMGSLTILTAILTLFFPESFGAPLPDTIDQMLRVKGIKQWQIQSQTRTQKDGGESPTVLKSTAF

[5] = system: Caco-2; test: Cytotoxicity against human Caco2 cells assessed as decrease in cell viability after 48 hrs by MTT assay; assay type: functional, cell-based; details: Caco-2, 48 h
Summary of the method: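 BxPC-3 and Caco-2 cells exposed to compounds for 48 h. Viability read by MTT assay kit. IC50 calculated from dose-response.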

[6] = Tmax in Wistar rat at 50 mg/kg, po administered as single dose by UPLC-MS/MS method; assay type: ADME, organism-based; details: in vivo
Summary of the method: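 Wistar rats, six per group, single oral dose equivalent to 50 mg/kg gemcitabine; separate group given gemcitabine iv at 7.5 mg/kg. Oral sampling at 5, 10, 15, 30 min and 1, 2, 4, 6, 8, 12, 24 h; iv at 15, 30 min and 2, 4, 8, 12, 24 h. Blood into THU-pretreated heparinized tubes, centrifuged 3000 × g 15 min, plasma at -80 °C. Prodrug and gemcitabine quantified by UPLC-MS/MS. F = AUCpo×Div/AUCiv/Dpo×100%.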

[7] = system: Heart; test: Drug uptake in mouse heart at 102 mg/kg, po administered as single dose at 2 hrs post dose; assay type: ADME, organism-based; details: in vivo
Summary of the method: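 Mice, three per time point, single oral dose of 102 mg/kg (equivalent to 50 mg/kg gemcitabine). Heart, liver, spleen, lung, kidney and brain collected at 0.16, 0.5 and 2 h, rinsed in saline. 0.3 g tissue homogenized 1 min in 1 mL saline, spun 13,000 rpm 4 °C 5 min. Gemcitabine measured in supernatant.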

[8] = system: Mus musculus; test: Toxicity in Kunming mouse assessed as […] degeneration in cardiac muscle at 102 mg/kg, po administered once daily for 14 days by hematoxylin/eosin staining based optical microscopic analysis; assay type: organism-based; details: in vivo, 336 h
Summary of the method: (§1)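 Kunming mice, four per group, dosed orally once daily for 14 days with 102 mg/kg or saline control; body weight recorded every other day. Heart, liver, spleen, lung and kidney fixed in 10% buffered formalin, paraffin-embedded, sectioned, stained with hematoxylin and eosin, and examined by optical microscopy.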

[9] = system: Mus musculus; test: Toxicity in Kunming mouse assessed as […] degeneration in spleen at 102 mg/kg, po administered once daily for 14 days by hematoxylin/eosin staining based optical microscopic analysis; assay type: organism-based; details: in vivo, 336 h; summary of the method: as §1
[10] = system: Mus musculus; test: Toxicity in Kunming mouse assessed as […] degeneration in kidney at 102 mg/kg, po administered once daily for 14 days by hematoxylin/eosin staining based optical microscopic analysis; assay type: organism-based; details: in vivo, 336 h; summary of the method: as §1
[11] = system: Mus musculus; test: Toxicity in Kunming mouse assessed as inflammatory infiltrates in kidney at 102 mg/kg, po administered once daily for 14 days by hematoxylin/eosin staining based optical microscopic analysis; assay type: organism-based; details: in vivo, 336 h; summary of the method: as §1
[12] = system: Mus musculus; test: Toxicity in Kunming mouse assessed as fibrosis in spleen at 102 mg/kg, po administered once daily for 14 days by hematoxylin/eosin staining based optical microscopic analysis; assay type: organism-based; details: in vivo, 336 h; summary of the method: as §1
[13] = target: T2, Organic cation/carnitine transporter 2 (Homo sapiens, UniProt O76082); test: Drug transport assessed as Vmax for OCTN2 transporter mediated drug uptake in human Caco2 cells after 10 mins by Eadie-Hofstee plot method; assay type: ADME, cell-based; details: caco-2, 10 min
T2 sequence (O76082 whole entry): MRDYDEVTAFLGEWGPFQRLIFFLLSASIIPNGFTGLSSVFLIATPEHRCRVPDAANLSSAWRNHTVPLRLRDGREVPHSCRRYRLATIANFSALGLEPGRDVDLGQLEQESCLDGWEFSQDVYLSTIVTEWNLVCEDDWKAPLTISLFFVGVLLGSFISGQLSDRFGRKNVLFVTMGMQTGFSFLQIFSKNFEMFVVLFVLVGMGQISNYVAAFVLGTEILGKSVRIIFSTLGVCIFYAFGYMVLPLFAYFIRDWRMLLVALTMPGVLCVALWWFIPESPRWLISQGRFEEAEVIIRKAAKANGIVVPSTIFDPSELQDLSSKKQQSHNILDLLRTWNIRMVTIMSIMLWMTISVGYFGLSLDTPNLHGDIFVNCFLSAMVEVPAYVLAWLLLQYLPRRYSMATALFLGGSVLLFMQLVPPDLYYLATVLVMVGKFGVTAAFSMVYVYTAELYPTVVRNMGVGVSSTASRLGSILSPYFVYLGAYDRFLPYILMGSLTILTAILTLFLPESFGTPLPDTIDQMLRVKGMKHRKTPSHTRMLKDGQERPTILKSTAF

half-life at 5 µM [1]: 45.8 h
half-life at 5 µM [2]: 17.4 h
uptake ratio at 25 µM [3]: 3 to 8
Ratio [4]: 11
Tmax [6]: 1.3 h
Drug uptake [7]: Not Active
Vmax [13]: 0.286 nmol/mg
Compound: C[N+](C)(C)CC(CC(=O)[O-])OC(=O)CCCCC(=O)Nc1ccn([C@@H]2O[C@H](CO)[C@@H](O)C2(F)F)c(=O)n1 (stereo partly drawn)
IC50 [5]: 40.9 µM
Activity [8]: Non-Toxic
Activity [9]: Non-Toxic
Activity [10]: Non-Toxic
Activity [11]: Non-Toxic
Activity [12]: Non-Toxic
